F508del corr: CFTR F508del correction in bronchial cells; CFBE cells, YFP halide quenching; stimulated with forskolin plus potentiator P3; % fluorescence drop versus neutral controls; activity (quench increase), % at 7.58 µM; 0.36% of 350,000 active;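 active means mean added fluorescence quench of at least 8% versus neutral control, with both replicates also reaching 8%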;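 further: cells transiently co-express mutant CFTR-F508del with the halide-sensitive YFP; corrector assay measuring rescue of mutant channel to the surface after 24 h compound exposure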
S100A4 inh HTS: inhibitors of human S100A4 binding to myosin IIA peptide; S100A4/TAMRA-MyoIIA peptide fluorescence polarization; P26447; 0.14% of 360,000 active; inhibition, % at 10.7 µM; AID 652163;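 active means mean inhibition of at least 70% across replicates, with every replicate also reaching that level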
Target sequence (P26447 whole entry, looked up): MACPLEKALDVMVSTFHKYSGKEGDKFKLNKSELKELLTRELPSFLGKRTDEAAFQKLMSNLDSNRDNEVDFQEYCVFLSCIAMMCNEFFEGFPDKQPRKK
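assay system = human S100A4 monomer with TAMRA-labelled myosin IIA peptide | also added = labelled myosin peptide probe, 5 nM | incubation = 5 min between mix addition and reading | control set = DMSO and TFP controls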
FGF22 binding-1: shifts melting point of recombinant human FGF22. Q9HCT0. recombinant FGF22 thermal shift, SYPRO orange fluorescence; percent of sucrose octasulfate shift, DMSO zero. activity (Tm shift, normalised), % at 9.99 µM. 1.5% of 340,000 active. AID 651658;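 active means mean Tm shift, scaled 0 neutral to 100 positive control, at about 1.3% or above, every replicate too, limit read from the data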
Env fusion inh: HIV envelope-mediated fusion inhibition; inhibition, % at 12.3 µM; 1.1% of 360,000 active; HeLa-JRFL Env/CEM21 cell fusion, luciferase; AID 651610;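 active means mean replicate inhibition score of at least 50 and every replicate individually at or above 50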;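 further: 0% = plate neutral controls and 100% = maraviroc near 300 nM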
E-selectin induc: E-selectin induction on HUVECs; P16581; HUVEC E-selectin immunofluorescence imaging; normalized: neutral wells 0, TNF-alpha wells 100; activation, % at 7.58 µM; 0.37% of 260,000 active; AID 686992;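 active means mean E-selectin-positive cell signal at least 10% of the positive control, reached in at least 60% of replicates, without over 20% cell loss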
Target sequence (P16581 whole entry, looked up): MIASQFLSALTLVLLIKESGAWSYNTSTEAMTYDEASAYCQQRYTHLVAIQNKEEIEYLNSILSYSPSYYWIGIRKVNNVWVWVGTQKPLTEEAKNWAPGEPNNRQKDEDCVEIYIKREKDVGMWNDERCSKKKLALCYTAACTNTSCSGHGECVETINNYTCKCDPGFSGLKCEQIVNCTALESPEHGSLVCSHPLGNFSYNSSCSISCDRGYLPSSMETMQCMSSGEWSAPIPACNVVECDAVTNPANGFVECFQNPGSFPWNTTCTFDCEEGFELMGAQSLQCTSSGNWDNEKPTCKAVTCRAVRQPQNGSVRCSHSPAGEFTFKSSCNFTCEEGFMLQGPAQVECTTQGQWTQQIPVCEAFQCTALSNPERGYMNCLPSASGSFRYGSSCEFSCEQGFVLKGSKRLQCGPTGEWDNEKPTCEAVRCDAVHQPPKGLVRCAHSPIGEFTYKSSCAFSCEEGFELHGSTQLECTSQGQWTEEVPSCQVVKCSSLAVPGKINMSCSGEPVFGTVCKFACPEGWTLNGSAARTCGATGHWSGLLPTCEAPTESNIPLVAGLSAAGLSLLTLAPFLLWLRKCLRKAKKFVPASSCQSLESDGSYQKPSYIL
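Material: HUVEC primary endothelial cells; Amount: 3,000 cells per well; Dosing: single concentration; Medium: EGM-2 growth medium on 0.1% gelatin-coated wells; Read-out basis: percent E-selectin-positive cells; Signal: immunofluorescence imaging; Control set: TNF-alpha, DMSO.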
FGF22 binding-2: FGF22 (human) binding in thermal shift | AID 720646 | thermal shift activity, °C (ΔTm) at 38 µM | 2% of 1,000 active | shares compounds with FGF22 binding-1 | recombinant FGF22 thermal shift, SYPRO orange fluorescence;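 active means fitted rise in melting shift crosses a set limit at or below the top valid dose tested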
FGF22 TSA: binds human FGF22 shifting its melting temperature; shares compounds with FGF22 binding-1; Thermal shift assay, SYPRO orange, melting temperature shift; Tm shift (activity), % at 38 µM; 50 tested, under 10 active;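 active means compounds whose fitted dose curve of melting temperature shift rises past a set threshold within the tested doses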
SYPRO no-protein: compound-only SYPRO artifact for FGF22 binders; shares compounds with FGF22 binding-1; AC50, µM (top dose mostly 38 µM); 2% of 1,000 active; compound-only SYPRO orange thermal shift counter-screen, no protein; AID 743019;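 active means rising signal whose fitted curve reaches the 0.54 level within the top valid dose, showing a melting point, actives reach about 13 µM in these data; inactive means the rest, including activity in the opposite direction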; further: value is where the raw curve crosses a fixed level and not half-maximal
* hit, by the source's call; i = inactive; ? = inconclusive; / = not tested or not shown; ! = a repeat was not active; [ ] = dose if it differs, or a comment. This is a sample that favours compounds with a hit; in the whole collection about 2.7% have one here.

SMILES	F508del corr	S100A4 inh HTS	FGF22 binding-1	Env fusion inh	E-selectin induc	FGF22 binding-2	SYPRO no-protein	others
Cc1ccc(S(=O)(=O)N[C@H]2CC[C@@H](CC(=O)NCCN3CCCCC3)O[C@H]2CO)cc1	-0.3	-9.8	0.1	-13.4[16.7 µM]	0.1	/	/
Cc1nn(-c2ccc(Cl)cc2)c(=O)c2ccccc12	-0.7	3.5	42.3	-24.1	/	/	/
CCN1C(=O)C(CC(=O)Nc2ccc(OC)cc2)N(Cc2ccc(OC)c(OC)c2)C1=S (stereo not given)	-2.2	20.2	/	36.1	0.1	/	/
C[C@H](CO)N1C[C@H](C)[C@@H](CN(C)Cc2ccc(Oc3ccccc3)cc2)Oc2ccc(NS(=O)(=O)c3cn(C)cn3)cc2C1=O	-3.4	2.3	-0.3	/	1.1	/	/
Cc1cccc(C)c1Nc1ncnc(N)c1[N+](=O)[O-]	/	-2.3	0.0	-10.4	-0.1	/	/
O=C(N/N=C/c1c[nH]c2ccccc12)c1cccs1	-2.9	-2.7	2.2*	-17.8	-0.3	/	i	FGF22 TSA=0.2
C[C@@H]1CN([C@H](C)CO)S(=O)(=O)c2ccc(-c3ccc(F)cc3)cc2O[C@@H]1CN(C)C(=O)Nc1ccccc1F	0.7	-1.7	1.8*	-13.9[16.7 µM]	0.0	0.119	i
O=C(C[C@H]1CC[C@H]2[C@@H](COC[C@H](O)CN2Cc2ccccc2)O1)NCCc1ccccc1	-0.5	2.5	1.6*	/	-0.1	0.142	i
CCCCn1nc(NC(=O)CC(C)C)c2cc3cc(OC)ccc3nc21	-3.1	-1.2	0.1	-18.8	55.6*	/	/
COc1ccc(S(=O)(=O)Nc2ccc3c(c2)C(=O)N([C@@H](C)CO)C[C@H](C)[C@@H](CN(C)C(=O)Cc2ccccc2)OCCCC[C@H](C)O3)cc1	1.4	-1.9	-0.5	28.3[16.7 µM]	-0.3	/	/
O=S(=O)(NCC1CCCO1)c1ccc(-c2ccc(S(=O)(=O)NCC3CCCO3)cc2)cc1 (stereo not given)	0.9	-2.5	0.2	?	/	/	/
O=S(=O)(O)c1cccc2cccc(Nc3ccccc3)c12	1.5	4.4	1.5*	9.1	1.6	0.012	i
C[C@@H]1CN([C@H](C)CO)C(=O)Cc2cc(N(C)C)ccc2O[C@@H]1CN(C)Cc1ccc(Cl)c(Cl)c1	4.9	-7.2	39.9*	-19.0[16.7 µM]	-0.5	/	i
CN1CCN(C(=O)C[C@@H]2CC[C@H]3[C@@H](COC[C@H](O)CN3CC3CCCCC3)O2)CC1	4.4	3.5	24.0*	/	/	0.101	i
NS(=O)(=O)c1ccc2c(c1)C(=NO)c1cc(S(N)(=O)=O)ccc1-2	4.7	-6.7	28.1*	2.2	0.0	0.049	i
CCCCN(C(=O)c1ccc2c(c1)OCCO2)c1c(N)n(CCCC)c(=O)[nH]c1=O	-0.5	-0.4	21.4*	-34.8	5.9	0.112	i
O=C(C[C@H]1C[C@H]2c3cc(NC(=O)NC4CCCCC4)ccc3O[C@H]2[C@H](CO)O1)NCc1ccccn1	1.1	15.7	-0.2	4.7[16.7 µM]	0.7	/	/
COc1cc(C(=O)Nc2ccccn2)cc(OC)c1OC	/	/	/	-46.3	/	/	/
CCS(=O)(=O)N1CC2(CN(Cc3ccc4c(c3)OCO4)[C@@H](CO)c3c2c2ccc(OC)cc2n3C)C1	-1.4	-0.8	0.1	/	0.2	/	/
Cc1ccc(-c2n[nH]c(=S)n2/N=C/c2c(C)[nH]n(-c3ccccc3)c2=O)cc1	-0.4	-21.0	2.7*	-9.7	0.5	-0.001	i
O=C(Nc1ccc(O)cc1)c1cccc(Oc2ccc([N+](=O)[O-])cc2)c1	0.7	3.0	3.1*	15.8	/	0.156	i
c1ccc(-c2cc3nc(NCc4ccc5c(c4)OCO5)ccn3n2)cc1	-0.2	11.1	34.6*	-5.2	/	0.104	i
CSc1ccc(C(=O)NCC2CCN(C(=O)C(=O)c3cc4ccccc4o3)CC2)cc1	3.2	1.0	1.5*	5.1	0.2	-0.037	i
CC(=O)Nc1ccc2sc(C)nc2c1	0.1	-3.5	37.6*	-3.2	1.1	0.152	i
COc1ccc(-c2ccc3c(c2)O[C@H](CN(C)C)[C@@H](C)CN([C@H](C)CO)S3(=O)=O)cc1	-2.3	-5.5	0.0	-4.9[16.7 µM]	-0.1	/	/
SMILES	F508del corr	S100A4 inh HTS	FGF22 binding-1	Env fusion inh	E-selectin induc	FGF22 binding-2	SYPRO no-protein	others
O=C(Nc1cc(Cl)cc(Cl)c1)N[C@@H]1CC[C@@H](CCNS(=O)(=O)c2cccc(F)c2)O[C@@H]1CO	2.4	5.4	2.7*!	-4.9[16.7 µM]	0.8	-0.311[42 µM]	i	FGF22 TSA=-0.3
c1ccc(CCNc2ccnc3cc4ccccc4cc23)cc1	-1.4	-0.8	0.1	17.1	1.0	/	/
O=C(Nc1ccc(F)cc1)Nc1ccc(N2CCCC2)c(S(=O)(=O)Nc2ccccc2Cl)c1	/	3.8	0.0	22.4	1.4	/	/
COc1ccc(NC(=O)N[C@H]2CC[C@H](CC(=O)NC3CCCCC3)O[C@@H]2CO)cc1	0.3	10.2	0.0	2.0[16.7 µM]	0.0	/	/
O=C(CC1SC(=O)NC1=O)Nc1ccc(Cl)cc1 (stereo not given)	-4.5	-3.4	6.2*	-1.5	/	/	i
CC(C)NC(=O)Nc1ccc2c(c1)C(=O)N([C@H](C)CO)C[C@@H](C)[C@@H](CN(C)C(=O)Nc1ccccc1)OCCCC[C@@H](C)O2	-1.1	10.5	2.6*	?	0.2	0.013	i
O=C(NC1CCCCC1)N1CC(=O)N2[C@H](CO)[C@H](c3ccc(-c4cccc(F)c4)cc3)[C@H]2C1	-1.2	-2.2	1.4*	/	-0.1	0.295[42 µM]	i
C[C@H](CO)N1C[C@H](C)[C@@H](CN(C)C(=O)Nc2ccccc2F)Oc2cc(-c3ccccc3)ccc2S1(=O)=O	0.0	-11.2	-0.1	-12.0[16.7 µM]	0.0	/	/
Cc1ccc(S(=O)(=O)N[C@H]2C=C[C@@H](CC(=O)NCc3ccc(Cl)c(Cl)c3)O[C@H]2CO)cc1	0.8	14.6	1.3*	8.8[16.7 µM]	0.3	0.124	i
CO[C@H]1CN(C)C(=O)c2ccc(NS(C)(=O)=O)cc2OC[C@@H](C)N(C(=O)C2CC2)C[C@H]1C	0.9	1.3	-0.1	/	-0.1	/	/
C[C@H]1CN([C@@H](C)CO)S(=O)(=O)c2ccc(C#CC3CCCCC3)cc2O[C@@H]1CN(C)C	0.2	0.1	1.3*	6.0[16.7 µM]	0.7	0.143[42 µM]	i
CCN1C(=O)C(CC(=O)Nc2ccc(OC)cc2)N(Cc2ccc3c(c2)OCO3)C1=S (stereo not given)	/	-0.3	2.0*	26.7	-2.8	0.007	i
